Data as given in ChEMBL document CHEMBL4359840, “Computationally Driven Structure Optimization, Synthesis, and Biological Evaluation of Imidazole-Based Proprotein Convertase Subtilisin/Kexin 9 (PCSK9) Inhibitors” (J Med Chem, 2019).
The source made the active and inactive calls. The rule behind the calls is not given here.

Legend:
PCSK9/LDLR [1] = molecular target: T1, PCSK9/LDLR (Homo sapiens, UniProt Q8NBP7); assay: Inhibition of PCSK9 (unknown origin) interaction with LDLR expressed in human HepG2 cells assessed as increase in LDL uptake level measured after 24 hrs by LDL-Dylight 550 dye based fluorescence assay; assay type: cell-based
Target sequence in this assay (Q8NBP7 31-152 limits assumed): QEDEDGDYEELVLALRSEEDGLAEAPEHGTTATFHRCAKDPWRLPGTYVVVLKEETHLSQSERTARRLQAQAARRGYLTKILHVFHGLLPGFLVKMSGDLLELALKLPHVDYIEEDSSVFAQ
Target sequence in this assay (Q8NBP7 153-692 limits assumed): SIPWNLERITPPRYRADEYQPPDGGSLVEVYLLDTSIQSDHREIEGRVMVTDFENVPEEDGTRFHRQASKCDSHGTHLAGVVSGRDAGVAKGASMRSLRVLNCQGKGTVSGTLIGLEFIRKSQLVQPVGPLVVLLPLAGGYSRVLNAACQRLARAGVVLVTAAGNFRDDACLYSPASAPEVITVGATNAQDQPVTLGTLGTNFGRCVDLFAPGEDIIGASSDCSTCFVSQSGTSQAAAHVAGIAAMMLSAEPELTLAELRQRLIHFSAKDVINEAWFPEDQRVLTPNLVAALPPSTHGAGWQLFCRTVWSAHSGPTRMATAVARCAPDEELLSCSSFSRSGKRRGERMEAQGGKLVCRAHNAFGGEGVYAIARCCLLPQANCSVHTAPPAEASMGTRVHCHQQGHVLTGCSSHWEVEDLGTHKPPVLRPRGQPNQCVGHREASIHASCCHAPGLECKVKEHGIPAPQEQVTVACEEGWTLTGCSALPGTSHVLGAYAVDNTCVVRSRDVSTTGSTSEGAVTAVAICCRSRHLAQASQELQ
Target sequence in this assay (P01130 22-860 partner limits assumed): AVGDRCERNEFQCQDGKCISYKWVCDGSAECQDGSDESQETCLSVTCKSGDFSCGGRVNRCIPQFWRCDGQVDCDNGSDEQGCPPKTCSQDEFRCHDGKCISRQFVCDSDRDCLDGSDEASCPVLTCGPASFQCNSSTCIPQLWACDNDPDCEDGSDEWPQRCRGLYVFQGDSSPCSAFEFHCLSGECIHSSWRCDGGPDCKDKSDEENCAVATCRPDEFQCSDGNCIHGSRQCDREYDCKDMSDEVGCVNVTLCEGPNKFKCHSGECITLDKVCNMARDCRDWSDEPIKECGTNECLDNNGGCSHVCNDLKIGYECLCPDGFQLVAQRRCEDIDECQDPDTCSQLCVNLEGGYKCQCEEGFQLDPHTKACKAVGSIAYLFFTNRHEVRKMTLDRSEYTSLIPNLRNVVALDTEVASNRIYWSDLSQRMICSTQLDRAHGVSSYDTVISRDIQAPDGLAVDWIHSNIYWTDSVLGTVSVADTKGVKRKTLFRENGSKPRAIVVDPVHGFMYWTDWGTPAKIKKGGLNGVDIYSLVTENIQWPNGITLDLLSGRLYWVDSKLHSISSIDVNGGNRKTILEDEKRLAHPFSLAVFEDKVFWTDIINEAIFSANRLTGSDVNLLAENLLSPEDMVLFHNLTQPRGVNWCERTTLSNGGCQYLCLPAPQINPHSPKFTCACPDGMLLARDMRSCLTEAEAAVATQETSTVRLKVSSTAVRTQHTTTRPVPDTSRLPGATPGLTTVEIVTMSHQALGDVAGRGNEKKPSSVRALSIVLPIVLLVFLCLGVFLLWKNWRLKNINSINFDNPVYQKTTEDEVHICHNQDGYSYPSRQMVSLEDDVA

PCSK9/LDLR [2] = molecular target: T1, PCSK9/LDLR; assay: (§1) Inhibition of recombinant His-tagged PCSK9 (unknown origin) binding to recombinant […] AB domain (unknown origin) measured after 2 hrs by ELISA; assay type: protein assay
Summary of the method: (§2)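 Commercial kit: compound added with His-tagged PCSK9 to wells coated with recombinant LDLR-AB domain. Bound His-PCSK9 quantified by absorbance at 450 nm. Mean ± s.d. of three independent experiments in duplicate.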

[3] = molecular target: T2, PCSK9/LDLR (Homo sapiens) (UniProt Q8NBP7+P01130); assay: as §1; assay type: protein assay; summary of the method: as §2
T2 sequence (P01130 22-860 partner limits assumed): as above
T2 sequence (Q8NBP7 31-152 limits assumed): as the sequence (Q8NBP7 31-152 limits assumed) above
T2 sequence (Q8NBP7 153-692 limits assumed): as the sequence (Q8NBP7 153-692 limits assumed) above

[4] = molecular target: T2, PCSK9/LDLR (Homo sapiens); assay: Inhibition of PCSK9 (unknown origin) interaction with LDLR expressed in human HepG2 cells assessed as LDLR level on cell membrane at 10 uM measured after 2 hrs by in-cell Western analysis (reference value: 30.5 to 47.2%); assay type: cell-based; set-up: scale not given: the % may be the effect or the level left
[5] = molecular target: T2, PCSK9/LDLR (Homo sapiens); assay: Inhibition of PCSK9 (unknown origin) interaction with LDLR expressed in human HepG2 cells assessed as increase LDLR level on cell membrane measured after 2 hrs by in-cell Western analysis; assay type: cell-based
[6] = molecular target: T2, PCSK9/LDLR (Homo sapiens); assay: Inhibition of PCSK9 (unknown origin) interaction with LDLR expressed in human HepG2 cells assessed as LDL uptake level at 0.1 uM measured after 2 hrs by LDL-Dylight 550 dye based fluorescence assay (reference value: 34.8 to 67%); assay type: cell-based; set-up: scale not given: the % may be the effect or the level left
[7] = molecular target: T2, PCSK9/LDLR (Homo sapiens); assay: Inhibition of PCSK9 (unknown origin) interaction with LDLR expressed in human HepG2 cells assessed as LDL uptake level at 1 uM measured after 2 hrs by LDL-Dylight 550 dye based fluorescence assay (reference value: 34.8 to 67%); assay type: cell-based; set-up: scale not given: the % may be the effect or the level left
[8] = molecular target: T2, PCSK9/LDLR (Homo sapiens); assay: Inhibition of PCSK9 (unknown origin) interaction with LDLR expressed in human HepG2 cells assessed as LDLR level on cell membrane at 0.1 uM measured after 2 hrs by in-cell Western analysis (reference value: 30.5 to 47.2%); assay type: cell-based; set-up: scale not given: the % may be the effect or the level left
HepG2 = assay: Cytotoxicity against human HepG2 cells assessed as reduction in cell viability at 0.1 to 10 uM measured after 48 hrs by MTT assay; assay type: cell-based; conditions: hepg2, 48 h
[9] = molecular target: T2, PCSK9/LDLR (Homo sapiens); assay: Inhibition of PCSK9 (unknown origin) interaction with LDLR expressed in human HepG2 cells assessed as LDLR level on cell membrane at 1 uM measured after 2 hrs by in-cell Western analysis (reference value: 30.5 to 47.2%); assay type: cell-based; set-up: scale not given: the % may be the effect or the level left
[10] = molecular target: T2, PCSK9/LDLR (Homo sapiens); assay: Inhibition of PCSK9 (unknown origin) interaction with LDLR expressed in human HepG2 cells assessed as LDL uptake level at 10 uM measured after 2 hrs by LDL-Dylight 550 dye based fluorescence assay (reference value: 34.8 to 67%); assay type: cell-based; set-up: scale not given: the % may be the effect or the level left
[11] = molecular target: T2, PCSK9/LDLR (Homo sapiens); assay: Inhibition of recombinant His-tagged PCSK9 (unknown origin) binding to recombinant […] AB domain (unknown origin) at 100 uM measured after 2 hrs by ELISA relative to control; assay type: protein assay; summary of the method: as §2
[12] = molecular target: T2, PCSK9/LDLR (Homo sapiens); assay: Inhibition of recombinant His-tagged PCSK9 (unknown origin) binding to recombinant […] AB domain (unknown origin) at 10 uM measured after 2 hrs by ELISA; assay type: protein assay; summary of the method: as §2
[13] = molecular target: T2, PCSK9/LDLR (Homo sapiens); assay: Inhibition of PCSK9 (unknown origin) interaction with LDLR expressed in human HepG2 cells assessed as increase in LDL uptake level at 10 uM measured after 2 hrs by LDL-Dylight 550 dye based fluorescence assay; assay type: cell-based
[14] = molecular target: T2, PCSK9/LDLR (Homo sapiens); assay: Inhibition of PCSK9 (unknown origin) interaction with LDLR expressed in human HepG2 cells assessed as increase LDLR level on cell membrane at 10 uM measured after 2 hrs by in-cell Western analysis; assay type: cell-based

With Cn1cncc1-c1ncc(-c2ncc(-c3ncc(-c4ccccc4)n3C)n2C)n1C the EC50 (PCSK9/LDLR [1]) was 6 µM.
CC(C)C[C@H](C(=O)N1CCN([C@@H](CC(N)=O)C(=O)N[C@@H](CCCNC(=N)N)C(=O)N[C@H]2CCOC2=O)CC1)N1C(=O)N[C@@H](CC(=O)O)C1=O gave an IC50 (PCSK9/LDLR [2]) of 20000 to 40000 nM.
For CNCCCCCn1cncc1-c1ncc(-c2ncc(-c3ccc(OC)cc3)n2C)n1CCc1ccccc1, the IC50 (PCSK9/LDLR [2]) was 3060 nM and the inhibition [3] was “Dose-dependent effect”.
With CNCCCCCn1cncc1-c1ncc(-c2ncc(-c3ccc(OC)cc3)n2C)n1Cc1ccccc1 the IC50 (PCSK9/LDLR [2]) was 1380 nM, the inhibition [3] was “Dose-dependent effect” and the Activity [4] was under 102%. The inhibition [5] was “Dose-dependent effect”, the Activity [6] was 63.6% and the Activity [7] was under 104%. The Activity [8] was under 77.7%, the Activity (HepG2) was “Non-Toxic” and the Activity [9] was under 101%. It also gave an Activity [10] of 101%.
H-LILPKHSDAD-OH showed an IC50 (PCSK9/LDLR [2]) of 1600 nM, an Activity [7] of under 104% and an Activity [9] of under 93.9%.
In the case of COc1ccc(-c2cnc(-c3cncn3Cc3ccccc3)n2C)cc1, the inhibition [11] is reported as 18.2%, the inhibition [12] is reported as “inactive” and the inhibition [13] is reported as “inactive”. For the same molecule, the inhibition [14] was “inactive”.
